Data from ChEMBL document CHEMBL4130520 (ACS Med Chem Lett, 2017).
Converted amounts (≈) assume the structure as drawn.

What was measured:
[1] = test system: Mycobacterium tuberculosis; test: Antitubercular activity against Mycobacterium tuberculosis H37Rv after 4 days by MABA method; assay type: functional; conditions: 96 h
Method in brief: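 Aerobic culture of H37Rv in microplate Alamar blue assay. MIC90 taken as the minimum concentration giving 90% growth inhibition. Each value is the mean of at least two independent determinations. Most compounds were tested as RS,SR diastereomer mixtures; a few were tested only as the pure R,S enantiomer.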

[2] = molecular target: Voltage-gated inwardly rectifying potassium channel KCNH2 (Homo sapiens, UniProt Q12809); test: Inhibition of human ERG
Voltage-gated inwardly rectifying potassium channel KCNH2, sequence (Q12809 whole entry): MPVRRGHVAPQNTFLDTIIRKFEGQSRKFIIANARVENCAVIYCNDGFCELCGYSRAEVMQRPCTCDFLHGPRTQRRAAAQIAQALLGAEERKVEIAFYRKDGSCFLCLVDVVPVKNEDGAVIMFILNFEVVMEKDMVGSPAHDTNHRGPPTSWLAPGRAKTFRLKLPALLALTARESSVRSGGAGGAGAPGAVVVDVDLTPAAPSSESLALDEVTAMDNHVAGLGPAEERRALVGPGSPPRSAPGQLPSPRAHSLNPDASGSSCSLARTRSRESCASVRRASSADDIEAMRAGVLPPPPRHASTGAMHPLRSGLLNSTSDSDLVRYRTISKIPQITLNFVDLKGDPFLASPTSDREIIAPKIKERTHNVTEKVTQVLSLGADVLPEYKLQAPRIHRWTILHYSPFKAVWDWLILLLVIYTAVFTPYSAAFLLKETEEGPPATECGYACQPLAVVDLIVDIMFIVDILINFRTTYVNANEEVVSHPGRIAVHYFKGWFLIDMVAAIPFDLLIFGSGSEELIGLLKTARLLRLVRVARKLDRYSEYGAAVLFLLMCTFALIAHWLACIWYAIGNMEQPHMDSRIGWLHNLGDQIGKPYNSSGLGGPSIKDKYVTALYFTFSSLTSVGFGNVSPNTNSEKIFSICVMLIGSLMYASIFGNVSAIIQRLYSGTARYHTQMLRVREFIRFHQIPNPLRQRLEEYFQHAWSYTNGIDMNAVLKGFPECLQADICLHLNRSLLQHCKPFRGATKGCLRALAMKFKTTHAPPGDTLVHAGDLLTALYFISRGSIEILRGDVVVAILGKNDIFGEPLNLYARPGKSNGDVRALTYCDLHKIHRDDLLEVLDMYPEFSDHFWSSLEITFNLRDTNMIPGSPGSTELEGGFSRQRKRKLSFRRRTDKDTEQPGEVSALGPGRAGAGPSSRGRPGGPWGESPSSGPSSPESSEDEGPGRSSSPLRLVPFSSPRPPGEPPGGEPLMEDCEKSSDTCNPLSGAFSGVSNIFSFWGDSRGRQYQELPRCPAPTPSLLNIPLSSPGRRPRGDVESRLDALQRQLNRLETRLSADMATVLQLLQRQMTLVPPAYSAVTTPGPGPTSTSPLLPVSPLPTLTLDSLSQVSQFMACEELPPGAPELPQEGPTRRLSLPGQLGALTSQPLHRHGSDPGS

Row | SMILES | MIC90 [1] [µg/mL] | IC50 [2] [µM]
1 | COc1cccc([C@H](c2cc3cc(N4CC[S+]([O-])CC4)ccc3nc2OC)[C@@](O)(CCN(C)C)c2cccc(F)c2)c1OC | 4.8 (≈ 7.72 µM) | –
2 | CCc1ccc2nc(OC)c(C(c3ccccc3)C(O)(CCN(C)C)c3cccc4ccccc34)cc2c1 (stereo not given) | 0.23 (≈ 0.456 µM) | –
3 | COc1nc2ccccc2cc1C(c1ccccc1)C(O)(CCN(C)C)c1cccc2ccccc12 (stereo not given) | 1.9 (≈ 3.99 µM) | 1.6
4 | COc1cccc(C(c2cc3cc(N4CCOCC4)ccc3nc2OC)C(O)(CCN(C)C)c2cccc(OC(F)(F)F)c2)c1F (stereo not given) | 0.14 (≈ 0.218 µM) | –
5 | COc1nc2ccc(C#N)cc2cc1C(c1cccc(F)c1)C(O)(CCN(C)C)c1cccc(OC(F)(F)F)c1 (stereo not given) | 0.47 (≈ 0.849 µM) | –
6 | COc1cccc(C(c2cc3cc(N4CC5(COC5)C4)ccc3nc2OC)C(O)(CCN(C)C)c2cccc(OC(F)(F)F)c2)c1OC (stereo not given) | 0.75 (≈ 1.12 µM) | –
7 | COc1cccc(C(O)(CCN(C)C)C(c2cc3cc(Br)ccc3nc2OC)c2cccc(OC)c2F)c1 (stereo not given) | 0.1 (≈ 0.171 µM) | –
8 | C#Cc1ccc2nc(OC)c(C(c3ccccc3)C(O)(CCN(C)C)c3cccc4ccccc34)cc2c1 (stereo not given) | 0.48 (≈ 0.959 µM) | –
9 | COc1cccc(C(c2cc3cc(Br)ccc3nc2OC)C(O)(CCN(C)C)c2cccc(OC(F)(F)F)c2)c1OC (stereo not given) | 0.09 (≈ 0.139 µM) | –
10 | COc1nc2ccc(C(=O)N(C)C)cc2cc1C(c1ccccc1)C(O)(CCN(C)C)c1cccc2ccccc12 (stereo not given) | 2.2 (≈ 4.02 µM) | 6.3
11 | COc1nc2ccc(Br)cc2cc1C(c1ccccc1)C(O)(CCN(C)C)c1cccc(F)c1 (stereo not given) | 0.23 (≈ 0.439 µM) | –
12 | COc1cccc(C(c2cc3cc(Br)ccc3nc2OC)C(O)(CCN(C)C)c2cccc(C)c2)c1F (stereo not given) | 0.04 (≈ 0.0705 µM) | –
13 | COc1cccc([C@H](c2cc3cc(N4CCSCC4)ccc3nc2OC)[C@@](O)(CCN(C)C)c2cccc(F)c2)c1OC | 0.28 (≈ 0.462 µM) | –
14 | C#Cc1ccc2nc(OC)c(C(c3ccccc3)C(O)(CCN(C)C)c3cccc(F)c3)cc2c1 (stereo not given) | 0.36 (≈ 0.768 µM) | –
15 | COc1nc2ccc(C3CC3)cc2cc1C(c1ccccc1)C(O)(CCN(C)C)c1cccc2ccccc12 (stereo not given) | 0.13 (≈ 0.252 µM) | –
16 | COc1cccc(C(O)(CCN(C)C)C(c2cc3cc(C#N)ccc3nc2OC)c2cccc(OC)c2F)c1 (stereo not given) | 0.09 (≈ 0.17 µM) | –
17 | COc1nc2ccc(N(C)S(=O)(=O)N(C)C)cc2cc1[C@@H](c1ccccc1)[C@@](O)(CCN(C)C)c1cccc(F)c1 | 5 (≈ 8.61 µM) | –
18 | COc1nc2ccc(N3CCOCC3)cc2cc1C(c1cccc(F)c1)C(O)(CCN(C)C)c1cccc(OC(F)(F)F)c1 (stereo not given) | 0.85 (≈ 1.39 µM) | –
19 | COc1cccc([C@@H](c2cc3cc(N4CC[S+]([O-])CC4)ccc3nc2OC)[C@@](O)(CCN(C)C)c2cccc(F)c2)c1F | > 5 | –
20 | COc1cccc(C(c2cc3cc(N4CC5(COC5)C4)ccc3nc2OC)C(O)(CCN(C)C)c2cccc(OC(F)(F)F)c2)c1F (stereo not given) | 0.77 (≈ 1.17 µM) | –
21 | COc1cccc(C(c2cc3cc(F)ccc3nc2OC)C(O)(CCN(C)C)c2cccc(OC(F)(F)F)c2)c1F (stereo not given) | 0.21 (≈ 0.364 µM) | –
22 | COc1nc2ccc(Cl)cc2cc1C(c1ccccc1)C(O)(CCN(C)C)c1cccc2ccccc12 (stereo not given) | 0.71 (≈ 1.39 µM) | 6.9
23 | COc1cccc([C@H](c2cc3cc(N4CCS(=O)(=O)CC4)ccc3nc2OC)[C@@](O)(CCN(C)C)c2cccc(F)c2)c1OC | > 5 | –

Row | SMILES | MIC90 [1] [µg/mL] | IC50 [2] [µM]
24 | COc1cccc(C(c2cc3cc(C#N)ccc3nc2OC)C(O)(CCN(C)C)c2cccc(Cl)c2)c1F (stereo not given) | 0.13 (≈ 0.243 µM) | –
25 | COc1nc2ccc(NC3CCC3)cc2cc1[C@@H](c1ccccc1)[C@@](O)(CCN(C)C)c1cccc2ccccc12 | 0.48 (≈ 0.88 µM) | –
26 | COc1cccc(C(c2cc3cc(Br)ccc3nc2OC)C(O)(CCN(C)C)c2cccc(Cl)c2)c1F (stereo not given) | 0.07 (≈ 0.119 µM) | –
27 | COc1nc2ccc(CN)cc2cc1C(c1ccccc1)C(O)(CCN(C)C)c1cccc2ccccc12 (stereo not given) | > 12 | 1.7
28 | COc1cccc(C(c2cc3cc(N4CCOCC4)ccc3nc2OC)C(O)(CCN(C)C)c2cccc(OC)c2OC)c1OC (stereo not given) | 2.5 (≈ 3.96 µM) | –
29 | COc1cccc(C(c2cc3cc(N4CCNCC4)ccc3nc2OC)C(O)(CCN(C)C)c2cccc(OC(F)(F)F)c2)c1F (stereo not given) | 0.66 (≈ 1.03 µM) | –
30 | COc1cccc(C(c2cc3cc(N4CCOCC4)ccc3nc2OC)C(O)(CCN(C)C)c2cccc(OC(F)(F)F)c2)c1OC (stereo not given) | 0.68 (≈ 1.04 µM) | –
31 | COc1cccc(C(c2cc3cc(C#N)ccc3nc2OC)C(O)(CCN(C)C)c2cccc(F)c2)c1F (stereo not given) | 0.18 (≈ 0.348 µM) | –
32 | COc1nc2ccc(OC(F)(F)F)cc2cc1C(c1ccccc1)C(O)(CCN(C)C)c1cccc2ccccc12 (stereo not given) | 0.24 (≈ 0.428 µM) | –
33 | COc1nc2ccc(Cl)cc2cc1C(c1cccc(F)c1)C(O)(CCN(C)C)c1cccc(OC(F)(F)F)c1 (stereo not given) | 0.09 (≈ 0.16 µM) | –
34 | COc1cccc(C(c2cc3cc(N4CCCCC4)ccc3nc2OC)C(O)(CCN(C)C)c2cccc(OC(F)(F)F)c2)c1F (stereo not given) | 2.3 (≈ 3.58 µM) | –
35 | COc1cccc([C@@H](c2cc3cc(N4CC5(COC5)C4)ccc3nc2OC)[C@@](O)(CCN(C)C)c2cccc(Cl)c2)c1F | 0.31 (≈ 0.511 µM) | –
36 | COc1cccc(C(c2cc3cc(Br)ccc3nc2OC)C(O)(CCN(C)C)c2cccc(F)c2)c1OC (stereo not given) | 0.04 (≈ 0.0686 µM) | –
37 | COc1nc2ccc(C(=O)O)cc2cc1C(c1ccccc1)C(O)(CCN(C)C)c1cccc2ccccc12 (stereo not given) | > 6.7 | 10
38 | CC#Cc1ccc2nc(OC)c(C(c3ccccc3)C(O)(CCN(C)C)c3cccc4ccccc34)cc2c1 (stereo not given) | 6.1 (≈ 11.9 µM) | 7.9
39 | COc1cccc(C(c2cc3cc(Br)ccc3nc2OC)C(O)(CCN(C)C)c2cccc(F)c2)c1F (stereo not given) | 0.1 (≈ 0.175 µM) | –
40 | COc1cccc([C@@H](c2cc3cc(S(C)(=O)=O)ccc3nc2OC)[C@@](O)(CCN(C)C)c2cccc(F)c2)c1F | 2.3 (≈ 4.03 µM) | –
41 | COc1cccc(C(c2cc3cc(OC(F)(F)F)ccc3nc2OC)C(O)(CCN(C)C)c2cccc(OC(F)(F)F)c2)c1F (stereo not given) | 1.1 (≈ 1.71 µM) | –
42 | COc1nc2ccc(I)cc2cc1C(c1ccccc1)C(O)(CCN(C)C)c1cccc2ccccc12 (stereo not given) | 0.2 (≈ 0.332 µM) | –
43 | COc1nc2ccc(N3CC4(COC4)C3)cc2cc1[C@@H](c1ccccc1)[C@@](O)(CCN(C)C)c1cccc2ccccc12 | 0.71 (≈ 1.24 µM) | –
44 | C=Cc1ccc2nc(OC)c(C(c3ccccc3)C(O)(CCN(C)C)c3cccc4ccccc34)cc2c1 (stereo not given) | 1.9 (≈ 3.78 µM) | –
45 | COc1cccc([C@@H](c2cc3cc(N4CC5(COC5)C4)ccc3nc2OC)[C@@](O)(CCN(C)C)c2cccc(C)c2)c1F | 1.1 (≈ 1.88 µM) | –
46 | COc1cccc(C(c2cc3cc(N4CC5(COC5)C4)ccc3nc2OC)[C@@](O)(CCN(C)C)c2cccc(F)c2)c1F (single isomer, unassigned) | 0.51 (≈ 0.865 µM) | –

Row | SMILES | MIC90 [1] [µg/mL] | IC50 [2] [µM]
47 | COc1nc2ccc(C)cc2cc1C(c1ccccc1)C(O)(CCN(C)C)c1cccc2ccccc12 (stereo not given) | 1.74 (≈ 3.55 µM) | –
48 | COc1cccc(C(c2cc3cc(C#N)ccc3nc2OC)C(O)(CCN(C)C)c2cccc(OC(F)(F)F)c2)c1F (stereo not given) | 0.26 (≈ 0.446 µM) | –
49 | COc1cccc(C(c2cc3cc(C#N)ccc3nc2OC)C(O)(CCN(C)C)c2cccc(OC(F)(F)F)c2)c1OC (stereo not given) | 0.21 (≈ 0.353 µM) | –
50 | COc1cccc(C(c2cc3cc(Br)ccc3nc2OC)C(O)(CCN(C)C)c2cccc(OC)c2OC)c1OC (stereo not given) | 0.2 (≈ 0.32 µM) | –
51 | COc1nc2ccc(N)cc2cc1C(c1ccccc1)C(O)(CCN(C)C)c1cccc2ccccc12 (stereo not given) | 1.9 (≈ 3.86 µM) | –
52 | COc1cccc([C@H](c2cc3cc(N(C)S(=O)(=O)N(C)C)ccc3nc2OC)[C@@](O)(CCN(C)C)c2cccc(F)c2)c1OC | 1.13 (≈ 1.76 µM) | –
53 | COc1cccc(C(c2cc3cc(C#N)ccc3nc2OC)C(O)(CCN(C)C)c2cccc(F)c2)c1OC (stereo not given) | 0.17 (≈ 0.321 µM) | –
54 | COc1cccc([C@@H](c2cc3cc(SC)ccc3nc2OC)[C@@](O)(CCN(C)C)c2cccc(F)c2)c1F | 0.13 (≈ 0.241 µM) | –
55 | COc1nc2ccc(F)cc2cc1C(c1ccccc1)C(O)(CCN(C)C)c1cccc2ccccc12 (stereo not given) | 0.94 (≈ 1.9 µM) | –
56 | COc1cccc(C(c2cc3cc(C#N)ccc3nc2OC)C(O)(CCN(C)C)c2cccc(OC)c2OC)c1OC (stereo not given) | 0.34 (≈ 0.595 µM) | –
57 | COc1cccc([C@](O)(CCN(C)C)[C@H](c2cc3cc(N4CC5(COC5)C4)ccc3nc2OC)c2cccc(OC)c2F)c1 | 0.87 (≈ 1.45 µM) | –
58 | COc1cccc(C(c2cc3cc(Br)ccc3nc2OC)C(O)(CCN(C)C)c2cccc(OC(F)(F)F)c2)c1F (stereo not given) | 0.09 (≈ 0.141 µM) | –
59 | COc1nc2ccc(Br)cc2cc1C(c1cccc(F)c1)C(O)(CCN(C)C)c1cccc(OC(F)(F)F)c1 (stereo not given) | 0.25 (≈ 0.412 µM) | –
60 | COc1nc2ccc(Br)cc2cc1[C@@H](c1ccccc1)[C@@](O)(CCN(C)C)c1cccc2ccccc12 [BEDAQUILINE] | 0.09 (≈ 0.162 µM) | –
61 | COc1cccc(C(c2cc3cc(C#N)ccc3nc2OC)C(O)(CCN(C)C)c2cccc(C)c2)c1F (stereo not given) | 0.09 (≈ 0.175 µM) | –
62 | COc1nc2ccc(C#N)cc2cc1C(c1ccccc1)C(O)(CCN(C)C)c1cccc(F)c1 (stereo not given) | 0.69 (≈ 1.47 µM) | –
63 | COc1cccc([C@@H](c2cc3cc(N4CCSCC4)ccc3nc2OC)[C@@](O)(CCN(C)C)c2cccc(F)c2)c1F | 0.19 (≈ 0.32 µM) | –
64 | COc1cccc([C@@H](c2cc3cc(N4CCS(=O)(=O)CC4)ccc3nc2OC)[C@@](O)(CCN(C)C)c2cccc(F)c2)c1F | > 5 | –
65 | COc1cccc(C(c2cc3cc(Cl)ccc3nc2OC)C(O)(CCN(C)C)c2cccc(OC)c2OC)c1OC (stereo not given) | 0.25 (≈ 0.43 µM) | –
66 | COc1nc2ccc(N(C)S(=O)(=O)c3ccccc3)cc2cc1[C@@H](c1ccccc1)[C@@](O)(CCN(C)C)c1cccc(F)c1 | 4.1 (≈ 6.68 µM) | –
67 | COc1cccc(C(c2cc3cc(N4CC5(COC5)C4)ccc3nc2OC)C(O)(CCN(C)C)c2cccc(F)c2)c1OC (stereo not given) | 0.66 (≈ 1.1 µM) | –
68 | COc1nc2ccc(NC3CCCC3)cc2cc1C(c1ccccc1)C(O)(CCN(C)C)c1cccc2ccccc12 (stereo not given) | 1.7 (≈ 3.04 µM) | –
69 | COc1nc2ccc(C(F)(F)F)cc2cc1C(c1ccccc1)C(O)(CCN(C)C)c1cccc2ccccc12 (stereo not given) | 0.38 (≈ 0.698 µM) | –
